Results taken from ChEMBL document CHEMBL4673378, “Investigating the effects of the core nitrogen atom configuration on the thermodynamic solubility of 6,5-bicyclic heterocycles” (Bioorg Med Chem Lett, 2021).
Values after ≈ are worked out from the molar mass of the structure shown.

Key:
Type in all cases: physicochemical
[1] = Melting point of the compound using crystalline form of sample
[2] = Ionization constant, pKa of the compound
[3] = Lipophilicity, log D of the compound at pH 7.4 by chromatographic reverse phase method; conditions: reverse phase chromatography
[4] = Thermodynamic solubility of compound in SLF at pH 6.9 using crystalline form of sample; conditions: read-out: Therm_solubility
Procedure, shortened: (§1)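 Thermodynamic solubility was measured from solid in Simulated Lung Fluid, buffered at pH 6.9 and containing 0.75 mM lecithin plus bovine serum albumin, reported in μg/mL. Runs were at least duplicate unless otherwise footnoted. Amorphous or crystalline material was used, as the line states.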

[5] = Kinetic solubility of the compound at pH 7.4 using crystalline form of sample; conditions: read-out: Kinetic_solubility
Procedure, shortened: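 Solubility at pH 7.4 measured from a 10 mM DMSO stock (stock concentration) of crystalline material, reported in μg/mL. Runs were at least duplicate unless otherwise footnoted.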

[6] = Thermodynamic solubility of compound in FaSSIF at pH 6.5 using crystalline form of sample; conditions: read-out: Therm_solubility
Procedure, shortened: (§2)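 Thermodynamic solubility in Fasted State Simulated Intestinal Fluid, buffered at pH 6.5 and containing 0.75 mM lecithin, reported in μg/mL. Runs were at least duplicate unless otherwise footnoted. Solid form was amorphous or crystalline, as the line states.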

[7] = Melting point of the compound using amorphous form of sample
[8] = Thermodynamic solubility of compound in SLF at pH 6.9 using amorphous form of sample; conditions: read-out: Therm_solubility; procedure, shortened: as §1
[9] = Thermodynamic solubility of compound in FaSSIF at pH 6.5 using amorphous form of sample; conditions: read-out: Therm_solubility; procedure, shortened: as §2

| Tm [1] | pKa [2] | chromatographic logD [3] | solubility thermodynamic [4] | solubility kinetic [5] | solubility thermodynamic [6] | Tm [7] | solubility thermodynamic [8] | solubility thermodynamic [9] | Compound |
| --- | --- | --- | --- | --- | --- | --- | --- | --- | --- |
| 101 °C | 2.8 | 5.5 | 0.006 mg/mL (≈ 15.4 µM) | 0.035 mg/mL (≈ 89.9 µM) | 0.031 mg/mL (≈ 79.6 µM) |  |  |  | COc1ccc(-c2c(C)nn3c(NCc4cccnc4)nc(C)cc23)cc1OC |
| 90 °C | 6.7 | 6 | 0.029 mg/mL (≈ 73.3 µM) | 0.064 mg/mL (≈ 162 µM) | 0.233 mg/mL (≈ 589 µM) |  |  |  | COc1ccc(-c2c(C)nc3c(NCC4CCOCC4)cc(C)cn23)cc1OC |
| 85 °C | 6.5 | 4.9 | 0.033 mg/mL (≈ 84.9 µM) | 0.086 mg/mL (≈ 221 µM) | 0.109 mg/mL (≈ 281 µM) |  |  |  | COc1ccc(-c2c(C)nc3c(NCc4cccnc4)cc(C)cn23)cc1OC |
| 203 °C | 6.6 | 4.3 | 0.002 mg/mL (≈ 4.65 µM) | 0.029 mg/mL (≈ 67.4 µM) | 0.006 mg/mL (≈ 13.9 µM) |  |  |  | COc1ccc(-c2c(C)nc3c(NCc4ccc(C(N)=O)cc4)cc(C)cn23)cc1OC |
| 238 °C | 5.4 | 3.7 | 0.001 mg/mL (≈ 2.32 µM) | 0.079 mg/mL (≈ 183 µM) | 0.015 mg/mL (≈ 34.8 µM) |  |  |  | COc1ccc(-c2c(C)nn3c(NCc4ccc(N(C)C)cc4)cc(C)nc23)cc1OC |
|  | 5.6 | 5.2 |  | 0.099 mg/mL (≈ 250 µM) |  | 93 °C | 0.01 mg/mL (≈ 25.2 µM) | 0.007 mg/mL (≈ 17.7 µM) | COc1ccc(-c2c(C)nc3c(NCC4CCOCC4)nc(C)cn23)cc1OC |
| 104 °C | 4.4 | 6.4 | 0.003 mg/mL (≈ 7.57 µM) | 0.044 mg/mL (≈ 111 µM) | 0.013 mg/mL (≈ 32.8 µM) |  |  |  | COc1ccc(-c2c(C)nn3c(NCC4CCOCC4)nc(C)cc23)cc1OC |
|  | 5.3 | 4.5 |  | 0.067 mg/mL (≈ 172 µM) |  | 128 °C | 0.058 mg/mL (≈ 149 µM) | 0.335 mg/mL (≈ 860 µM) | COc1ccc(-c2c(C)nc3c(NCc4cccnc4)nc(C)cn23)cc1OC |
| 149 °C | 2.5 | 4.5 | 0.036 mg/mL (≈ 92.2 µM) | > 0.15 mg/mL | 0.036 mg/mL (≈ 92.2 µM) |  |  |  | COc1ccc(-c2c(C)nn3c(NCc4cccnc4)nc(C)nc23)cc1OC |
| 194 °C | 3.8 | 4.8 | < 0.006 mg/mL | 0.019 mg/mL (≈ 44 µM) | 0.005 mg/mL (≈ 11.6 µM) |  |  |  | COc1ccc(-c2c(C)nn3c(NCc4ccc(C(N)=O)cc4)nc(C)cc23)cc1OC |
| 143 °C | 3.1 | 5.1 | 0.018 mg/mL (≈ 45.3 µM) | > 0.165 mg/mL | 0.029 mg/mL (≈ 73 µM) |  |  |  | COc1ccc(-c2c(C)nn3c(NCC4CCOCC4)nc(C)nc23)cc1OC |
| 167 °C | 2.9 | 3.9 | 0.01 mg/mL (≈ 23.1 µM) | 0.019 mg/mL (≈ 43.9 µM) | 0.032 mg/mL (≈ 74 µM) |  |  |  | COc1ccc(-c2c(C)nn3c(NCc4ccc(N(C)C)cc4)nc(C)nc23)cc1OC |
| 157 °C | 5.7 | 5.2 | 0.018 mg/mL (≈ 45.4 µM) | > 0.18 mg/mL | 0.025 mg/mL (≈ 63.1 µM) |  |  |  | COc1ccc(-c2c(C)nn3c(NCC4CCOCC4)cc(C)nc23)cc1OC |
| 149 °C | 5.4 | 4.3 | 0.039 mg/mL (≈ 100 µM) | > 0.107 mg/mL | 0.141 mg/mL (≈ 362 µM) |  |  |  | COc1ccc(-c2c(C)nn3c(NCc4cccnc4)cc(C)nc23)cc1OC |
|  | 5 | 3.9 |  | 0.053 mg/mL (≈ 123 µM) |  | 191 °C | 0.009 mg/mL (≈ 20.9 µM) | 0.032 mg/mL (≈ 74.2 µM) | COc1ccc(-c2c(C)nc3c(NCc4ccc(C(N)=O)cc4)nc(C)cn23)cc1OC |
